SMILES strings stand for the structures. Activity calls are given as the source filed them. The calls are words filed in the database; no cut-off is given here. Bounds are passed on as bounds.

Experiment [1] addresses Eukaryotic initiation factor 4A-I (Homo sapiens) (UniProt P60842). The experiment in a line: Inhibition of eIF4A1 (unknown origin) expressed in Escherichia coli BL21(DE3) at 0.01 to 100 uM using Poly(U) RNA as substrate preincubated for 10 mins followed by substrate addition measured after 60 mins by malachite green dye-based assay. The method, boiled down:
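Compound dilutions 100 to 0.0457 µM, 2% DMSO final, 10 min at 37°C. ATP added and reaction run 60 min at 37°C, then malachite green OD660 read. DMSO 2% and 20 mM EDTA served as controls. IC50 from semi-log fit.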

For experiment [2], the target named is Transitional endoplasmic reticulum ATPase (Homo sapiens, UniProt P55072). The experiment in a line: Inhibition of p97 (unknown origin) expressed in Escherichia coli BL21(DE3) preincubated for 10 mins followed by ATP addition measured after 60 mins by malachite green dye-based assay. The method, boiled down: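 Compound series 100 to 0.0457 µM, 2% DMSO final, 10 min at 37°C. Started with 200 µM ATP, incubated 60 min at 37°C, then malachite green OD660 read. IC50 from semi-log fit of normalized % inhibition.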

Experiment [3] deals with ATP-dependent RNA helicase DDX39A (Homo sapiens, UniProt O00148). The experiment in a line: Inhibition of DDX39A (unknown origin) expressed in Escherichia coli BL21(Rosetta 2) preincubated for 10 mins followed by ATP addition measured after 60 mins by malachite green dye-based assay. In a few lines: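 His-tagged DDX39A at 500 nM in MES-KOH pH 6.0 buffer (10 mM KOAc, 2.5 mM MgCl2, 1% glycerol, 1 mM DTT). Eight-point 3-fold series 100 to 0.0457 µM, 2% DMSO final, 10 min preincubation at 37°C. Started with 250 µM ATP, 60 min at 37°C, then malachite green read at OD660. EDTA 20 mM served as positive control. IC50 by semi-log fit of normalized inhibition.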

In experiment [4] the target is Probable ATP-dependent RNA helicase DDX17 (Homo sapiens, UniProt Q92841). As to the kind of experiment: Inhibition of DDX17 (unknown origin) expressed in Escherichia coli BL21(DE3) preincubated for 10 mins followed by ATP addition measured after 120 mins by malachite green dye-based assay. The method, boiled down:
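Compound gradient 100 to 0.0457 µM (3-fold), final DMSO 2%, 10 min at 37°C. Reaction started with 250 µM ATP at 37°C, phosphate read by malachite green OD660 at 120 min. IC50 from normalized % inhibition versus log concentration.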

The target of experiment [5] is ATP-dependent RNA helicase DDX3X (Homo sapiens, UniProt O00571). The experiment in a line: Inhibition of DDX3 (unknown origin) preincubated for 10 mins followed by ATP addition by malachite green dye-based assay. In a few lines: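 Compounds 100 to 0.0457 µM, 2% DMSO final, 10 min at 37°C. Initiated with 250 µM ATP at 37°C. Released phosphate detected with malachite green at OD660. IC50 fitted from normalized percent inhibition on a semi-log plot.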

Experiment [6] concerns the target Heat shock 70 kDa protein 1A (Homo sapiens, UniProt P0DMV8). The experiment in a line: Inhibition of HSPA1A (unknown origin) expressed in Escherichia coli BL21(DE3) preincubated for 10 mins followed by ATP addition by malachite green dye-based assay. The method, boiled down:
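His-tagged HSPA1A, induced at 16°C, used at 1,000 nM in 50 mM Tris-HCl pH 7.4, 150 mM KCl, 10 mM MgCl2. Compounds 100 to 0.0457 µM, 2% DMSO final, 10 min preincubation at 37°C. Reaction started with 200 µM ATP at 37°C, phosphate detected by malachite green OD660. IC50 by semi-log fit of normalized inhibition.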

For experiment [7], the target named is Eukaryotic initiation factor 4A-I (Homo sapiens) (UniProt P60842). As to the kind of experiment: Inhibition of eIF4A (unknown origin) expressed in Escherichia coli BL21(DE3) at 100 uM preincubated for 10 mins followed by ATP and fluorescently-labeled RNA addition measured after 10 mins by real-time fluorescence assay. The method, boiled down:
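Recombinant eIF4A from E. coli BL21(DE3), Talon-purified, at 500 nM in pH 6.0 MES-KOH buffer (10 mM K acetate, 2.5 mM MgCl2, 1% glycerol, 1 mM DTT). Preincubated with 100 µM compound (2% DMSO final) for 10 min at 22°C. Started with 50 nM labeled RNA plus 1 mM ATP, then real-time fluorescence read for 10 min at 25°C. Percent inhibition from slopes versus DMSO and water (no-ATP) controls.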

Experiment [8] has the same target.
For experiment [9] the target is unchanged. The experiment in a line: Inhibition of eIF4A (unknown origin) expressed in Escherichia coli BL21(DE3) at 100 uM preincubated for 10 mins followed by ATP and fluorescently-labeled RNA addition measured after 10 mins by real-time fluorescence assay relative to control. In a few lines: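 Real-time fluorescence helicase assay. eIF4A at 500 nM in MES-KOH pH 6.0 buffer, preincubated 10 min at 22°C with compound at 100 µM, 2% DMSO final. Started with 50 nM labeled RNA plus 1 mM ATP, or water as control, and read for 10 min at 25°C. % inhibition = 100 − ((A−B)/(C−B)×100), using the slopes of compound (A), water (B) and DMSO (C) traces.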

Chain of Eukaryotic initiation factor 4A-I (Homo sapiens) (P60842 whole entry): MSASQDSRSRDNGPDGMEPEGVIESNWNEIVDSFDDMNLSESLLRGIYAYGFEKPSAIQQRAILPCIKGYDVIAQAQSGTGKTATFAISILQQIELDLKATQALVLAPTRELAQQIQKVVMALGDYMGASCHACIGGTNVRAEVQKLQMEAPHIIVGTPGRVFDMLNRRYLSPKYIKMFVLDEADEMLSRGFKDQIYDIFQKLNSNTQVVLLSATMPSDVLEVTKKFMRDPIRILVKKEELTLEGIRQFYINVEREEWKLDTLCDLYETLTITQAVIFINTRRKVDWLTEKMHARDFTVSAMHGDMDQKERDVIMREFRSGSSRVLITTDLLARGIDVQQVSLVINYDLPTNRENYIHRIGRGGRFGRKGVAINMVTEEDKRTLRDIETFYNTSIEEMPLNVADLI
Chain of Heat shock 70 kDa protein 1A (P0DMV8 whole entry): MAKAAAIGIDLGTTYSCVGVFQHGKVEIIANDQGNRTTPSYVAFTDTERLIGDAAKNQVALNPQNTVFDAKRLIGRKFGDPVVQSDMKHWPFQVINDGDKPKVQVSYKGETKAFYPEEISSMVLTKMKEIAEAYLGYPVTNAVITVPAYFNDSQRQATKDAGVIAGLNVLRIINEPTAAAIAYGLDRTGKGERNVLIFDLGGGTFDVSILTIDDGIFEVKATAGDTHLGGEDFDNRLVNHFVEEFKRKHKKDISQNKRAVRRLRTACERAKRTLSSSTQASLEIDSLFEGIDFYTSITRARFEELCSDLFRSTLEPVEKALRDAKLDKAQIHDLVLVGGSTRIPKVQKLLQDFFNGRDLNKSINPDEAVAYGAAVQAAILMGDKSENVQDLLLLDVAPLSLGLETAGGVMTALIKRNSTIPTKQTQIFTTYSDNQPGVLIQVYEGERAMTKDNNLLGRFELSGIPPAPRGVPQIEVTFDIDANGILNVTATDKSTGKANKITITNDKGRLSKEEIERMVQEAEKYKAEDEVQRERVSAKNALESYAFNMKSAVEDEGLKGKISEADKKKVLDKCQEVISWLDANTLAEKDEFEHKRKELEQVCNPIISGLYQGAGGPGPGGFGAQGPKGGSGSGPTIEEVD
Chain of ATP-dependent RNA helicase DDX3X (O00571 whole entry): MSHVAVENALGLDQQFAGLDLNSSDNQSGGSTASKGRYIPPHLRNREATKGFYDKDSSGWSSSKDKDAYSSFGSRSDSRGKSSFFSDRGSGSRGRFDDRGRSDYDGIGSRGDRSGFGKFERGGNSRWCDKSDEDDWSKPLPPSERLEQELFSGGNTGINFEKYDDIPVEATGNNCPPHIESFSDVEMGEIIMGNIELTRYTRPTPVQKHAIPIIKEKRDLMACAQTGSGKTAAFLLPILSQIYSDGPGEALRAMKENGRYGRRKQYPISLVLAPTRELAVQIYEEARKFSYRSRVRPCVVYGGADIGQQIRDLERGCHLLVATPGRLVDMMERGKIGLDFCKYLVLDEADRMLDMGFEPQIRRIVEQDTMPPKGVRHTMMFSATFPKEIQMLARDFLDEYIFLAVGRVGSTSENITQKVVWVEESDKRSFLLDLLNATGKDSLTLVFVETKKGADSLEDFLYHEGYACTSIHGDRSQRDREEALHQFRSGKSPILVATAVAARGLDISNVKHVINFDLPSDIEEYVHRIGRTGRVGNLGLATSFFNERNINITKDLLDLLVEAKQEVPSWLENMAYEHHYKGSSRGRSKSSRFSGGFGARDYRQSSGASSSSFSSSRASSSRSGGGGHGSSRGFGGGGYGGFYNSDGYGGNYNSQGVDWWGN
Chain of ATP-dependent RNA helicase DDX39A (O00148 whole entry): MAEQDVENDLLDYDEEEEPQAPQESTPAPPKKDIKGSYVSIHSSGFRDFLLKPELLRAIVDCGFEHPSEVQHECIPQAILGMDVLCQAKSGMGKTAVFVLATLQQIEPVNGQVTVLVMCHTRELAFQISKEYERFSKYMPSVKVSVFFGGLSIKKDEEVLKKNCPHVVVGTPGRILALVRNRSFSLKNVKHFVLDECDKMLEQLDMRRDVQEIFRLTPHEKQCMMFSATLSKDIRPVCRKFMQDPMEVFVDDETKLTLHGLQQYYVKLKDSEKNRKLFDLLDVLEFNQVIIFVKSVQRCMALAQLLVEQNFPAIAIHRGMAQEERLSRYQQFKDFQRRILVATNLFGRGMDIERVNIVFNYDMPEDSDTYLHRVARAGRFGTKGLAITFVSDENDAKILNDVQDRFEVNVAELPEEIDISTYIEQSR
Chain of Probable ATP-dependent RNA helicase DDX17 (Q92841 whole entry): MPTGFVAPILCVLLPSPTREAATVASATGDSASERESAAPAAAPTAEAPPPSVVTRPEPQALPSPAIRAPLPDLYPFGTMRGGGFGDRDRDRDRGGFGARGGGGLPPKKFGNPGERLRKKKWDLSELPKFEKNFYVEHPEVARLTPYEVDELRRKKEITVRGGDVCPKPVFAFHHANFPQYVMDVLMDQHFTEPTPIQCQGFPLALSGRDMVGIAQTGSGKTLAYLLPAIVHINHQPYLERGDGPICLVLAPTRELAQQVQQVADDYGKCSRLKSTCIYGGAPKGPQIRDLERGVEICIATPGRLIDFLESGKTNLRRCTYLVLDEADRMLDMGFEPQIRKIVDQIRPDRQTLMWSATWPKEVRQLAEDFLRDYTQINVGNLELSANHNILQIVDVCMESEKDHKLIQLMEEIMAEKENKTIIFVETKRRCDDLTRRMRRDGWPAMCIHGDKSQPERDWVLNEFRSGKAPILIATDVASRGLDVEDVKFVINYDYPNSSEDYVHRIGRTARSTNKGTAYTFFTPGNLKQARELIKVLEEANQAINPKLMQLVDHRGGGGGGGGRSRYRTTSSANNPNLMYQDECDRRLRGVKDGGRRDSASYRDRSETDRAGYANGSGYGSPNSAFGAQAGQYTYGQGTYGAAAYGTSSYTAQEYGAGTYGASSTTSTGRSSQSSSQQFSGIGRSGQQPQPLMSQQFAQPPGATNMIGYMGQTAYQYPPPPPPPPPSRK
Chain of Transitional endoplasmic reticulum ATPase (P55072 whole entry): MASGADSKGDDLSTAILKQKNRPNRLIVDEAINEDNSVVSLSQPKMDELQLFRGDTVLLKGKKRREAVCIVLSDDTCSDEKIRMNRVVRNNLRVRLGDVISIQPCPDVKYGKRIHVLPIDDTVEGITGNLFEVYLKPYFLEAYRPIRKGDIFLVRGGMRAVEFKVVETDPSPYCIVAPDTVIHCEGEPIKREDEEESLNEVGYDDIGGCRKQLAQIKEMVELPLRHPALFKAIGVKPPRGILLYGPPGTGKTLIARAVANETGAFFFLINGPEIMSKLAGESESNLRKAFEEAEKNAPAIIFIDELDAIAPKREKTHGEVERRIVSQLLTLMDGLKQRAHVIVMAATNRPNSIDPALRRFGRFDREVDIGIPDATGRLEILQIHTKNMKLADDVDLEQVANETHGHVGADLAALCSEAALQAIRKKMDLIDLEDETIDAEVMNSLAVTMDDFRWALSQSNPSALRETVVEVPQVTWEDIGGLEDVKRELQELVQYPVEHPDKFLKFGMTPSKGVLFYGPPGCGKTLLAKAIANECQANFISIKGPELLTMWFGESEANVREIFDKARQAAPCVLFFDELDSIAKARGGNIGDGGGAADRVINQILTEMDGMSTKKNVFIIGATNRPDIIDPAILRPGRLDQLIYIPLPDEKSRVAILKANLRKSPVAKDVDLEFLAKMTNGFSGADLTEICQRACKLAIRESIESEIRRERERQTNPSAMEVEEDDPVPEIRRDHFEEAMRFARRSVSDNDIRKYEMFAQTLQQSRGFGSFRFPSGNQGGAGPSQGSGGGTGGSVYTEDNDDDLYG

The term inhibition denotes the change of the read-out against control, counted positive when it falls. Usually IC50 stands for the concentration at which inhibition is half-maximal. Take `C=C1CC[C@@](C)(c2cc(Br)c(C)cc2O)[C@H]1C`: the inhibition result in experiment [1] and in [7] was “Active” throughout. For the same molecule, the IC50 in experiment [2], in experiment [3], in experiment [4], in experiment [5] and in experiment [6] was greater than 100 µM throughout. Moreover, the Kis in experiment [8] is 3.86 µM.

As for `C[C@H]1C[C@@]2(O[C@H]3C[C@H]4[C@@H]5CC[C@H]6C[C@H](O)CC[C@]6(C)[C@H]5[C@@H](O)C[C@]4(C)[C@H]3[C@@]2(C)O)OC1(C)C`, the inhibition result in experiment [7] was “Active”.

Consider `CC(C)=C[C@@H]1C[C@H](C)c2c(O)cc(C)c3c2C1=C(C)C(=O)C3=O` [ELISABATIN A], for which the inhibition entry in [1] is “Active”. Further, the IC50 in [2], in experiment [3], in [4], in [5] and in [6] was greater than 100 µM throughout. In experiment [9], the inhibition was 34%. In experiment [8], this molecule yielded a Kis of 55 µM.

For the origin of these results see ChEMBL document CHEMBL4043127, “ATP-competitive, marine derived natural products that target the DEAD box helicase, eIF4A” (Bioorg Med Chem Lett, 2017).
